Test results taken from ChEMBL document CHEMBL3286099, “Synthesized quercetin derivatives stimulate melanogenesis in B16 melanoma cells by influencing the expression of melanin biosynthesis proteins MITF and p38 MAPK” (Bioorg Med Chem, 2014).
Active and inactive are the calls of the source. No cut-off for these calls is given here.

What was measured:
B16-F0 [1] = experiment: Intracellular melanogenesis-stimulating activity in mouse B16F0 cells at 25 uM after 72 hrs by spectrophotometry relative to control; format: functional
Summary of the method: (§1)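 Cells were seeded at 5.0 × 10⁴ cells/well, adhered for 24 h, then treated with compound for 72 h. After a PBS wash, cells were lysed in 1 M NaOH at 100 °C for 30 min to solubilize melanin. Lysate absorbance at 405 nm served as the intracellular melanin index, expressed as % of DMSO control. Experiments were done twice.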

B16-F0 [2] = experiment: Intracellular melanogenesis-stimulating activity in mouse B16F0 cells at 12.5 uM after 72 hrs by spectrophotometry relative to control; format: functional; summary of the method: as §1
B16-F0 [3] = experiment: Intracellular melanogenesis-stimulating activity in mouse B16F0 cells at 6.25 uM after 72 hrs by spectrophotometry relative to control; format: functional; summary of the method: as §1
B16-F0 [4] = experiment: Extracellular melanogenesis-stimulating activity in mouse B16F0 cells at 25 uM after 72 hrs by spectrophotometry relative to control; format: functional
Summary of the method: (§2)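 B16-F0 cells in DMEM with 10% FBS were seeded at 5.0 × 10⁴ cells/well and adhered for 24 h. They were treated for 72 h at 200–10 µM or 50–6.25 µM, depending on compound series. Absorbance of the collected culture medium at 510 nm gave extracellular melanin, expressed as % of DMSO-treated control. Experiments were done twice.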

B16-F0 [5] = experiment: Extracellular melanogenesis-stimulating activity in mouse B16F0 cells at 12.5 uM after 72 hrs by spectrophotometry relative to control; format: functional; summary of the method: as §2
B16-F0 [6] = experiment: Extracellular melanogenesis-stimulating activity in mouse B16F0 cells at 6.25 uM after 72 hrs by spectrophotometry relative to control; format: functional; summary of the method: as §2
[7] = Cytotoxicity against mouse B16F0 cells assessed as cell viability at 25 uM after 72 hrs by MTT assay; format: cell-based; settings: read-out: Activity
Summary of the method: (§3)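 B16-F0 cells were seeded at 5.0 × 10⁴ cells/well and allowed to adhere for 24 h at 37 °C. They were exposed for 72 h to compound at 200–10 µM or 50–6.25 µM, depending on compound series. MTT (5 mg/mL stock in PBS) was added for 4 h at 37 °C in 5% CO₂, then dissolved in isopropanol/0.04 N HCl and read at 590 nm. Viability is % of DMSO control; experiments were done twice.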

[8] = Cytotoxicity against mouse B16F0 cells assessed as cell viability at 12.5 uM after 72 hrs by MTT assay; format: cell-based; settings: read-out: Activity; summary of the method: as §3
[9] = Cytotoxicity against mouse B16F0 cells assessed as cell viability at 6.25 uM after 72 hrs by MTT assay; format: cell-based; settings: read-out: Activity; summary of the method: as §3
B16-F0 [10] = experiment: Intracellular melanogenesis-stimulating activity in mouse B16F0 cells at 200 uM after 72 hrs by spectrophotometry relative to control; format: functional
B16-F0 [11] = experiment: Intracellular melanogenesis-stimulating activity in mouse B16F0 cells at 100 uM after 72 hrs by spectrophotometry relative to control; format: functional
B16-F0 [12] = experiment: Intracellular melanogenesis-stimulating activity in mouse B16F0 cells at 10 uM after 72 hrs by spectrophotometry relative to control; format: functional
B16-F0 [13] = experiment: Extracellular melanogenesis-stimulating activity in mouse B16F0 cells at 200 uM after 72 hrs by spectrophotometry relative to control; format: functional; summary of the method: as §2
B16-F0 [14] = experiment: Extracellular melanogenesis-stimulating activity in mouse B16F0 cells at 100 uM after 72 hrs by spectrophotometry relative to control; format: functional; summary of the method: as §2
B16-F0 [15] = experiment: Extracellular melanogenesis-stimulating activity in mouse B16F0 cells at 10 uM after 72 hrs by spectrophotometry relative to control; format: functional; summary of the method: as §2
[16] = Cytotoxicity against mouse B16F0 cells assessed as cell viability at 200 uM after 72 hrs by MTT assay; format: cell-based; settings: read-out: Activity; summary of the method: as §3
[17] = Cytotoxicity against mouse B16F0 cells assessed as cell viability at 100 uM after 72 hrs by MTT assay; format: cell-based; settings: read-out: Activity; summary of the method: as §3
[18] = Cytotoxicity against mouse B16F0 cells assessed as cell viability at 10 uM after 72 hrs by MTT assay; format: cell-based; settings: read-out: Activity; summary of the method: as §3
B16-F0 [19] = experiment: Intracellular melanogenesis-stimulating activity in mouse B16F0 cells after 72 hrs by spectrophotometry relative to control; format: functional, cell-based; summary of the method: as §1
B16-F0 [20] = experiment: Intracellular melanogenesis-stimulating activity in mouse B16F0 cells at 50 uM after 72 hrs by spectrophotometry relative to control; format: functional; summary of the method: as §1
B16-F0 [21] = experiment: Extracellular melanogenesis-stimulating activity in mouse B16F0 cells at 50 uM after 72 hrs by spectrophotometry relative to control; format: functional; summary of the method: as §2
[22] = Cytotoxicity against mouse B16F0 cells assessed as cell viability at 50 uM after 72 hrs by MTT assay; format: cell-based; settings: read-out: Activity; summary of the method: as §3
B16-F0 [23] = experiment: Induction of melanogenesis-stimulating activity in mouse B16F0 cells assessed as increase in tyrosinase protein expression at 3.1 to 12.5 uM after 72 hrs by Western blotting analysis; format: functional, cell-based
Summary of the method: (§4)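 B16 cells were treated for 72 h at 0–12.5 µM and lysed in RIPA with protease inhibitors (0 °C, 30 min). Lanes held 10 µg protein on 10% SDS–PAGE, transferred to PVDF and blocked with 2% BSA/TBST at 4 °C overnight. Primaries ran 2 h: MITF 1:1000, tyrosinase, TRP-1 and p-p38 1:200, TRP-2 and p38 1:100. HRP secondary was 1:5000 for 2 h, with ECL densitometry. GAPDH blotted; three independent experiments.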

B16-F0 [24] = experiment: Induction of melanogenesis-stimulating activity in mouse B16F0 cells assessed as increase in TRP-1 protein expression at 3.1 to 12.5 uM after 72 hrs by Western blotting analysis; format: functional, cell-based; summary of the method: as §4
B16-F0 [25] = experiment: Induction of melanogenesis-stimulating activity in mouse B16F0 cells assessed as increase in MITF protein expression at 3.1 to 12.5 uM after 72 hrs by Western blotting analysis; format: functional, cell-based; summary of the method: as §4
B16-F0 [26] = experiment: Induction of melanogenesis-stimulating activity in mouse B16F0 cells assessed as increase in p-p38 MAPK level at 3.1 to 12.5 uM after 72 hrs by Western blotting analysis; format: functional, cell-based; summary of the method: as §4
B16-F0 [27] = experiment: Induction of melanogenesis-stimulating activity in mouse B16F0 cells assessed as increase in TRP-2 protein expression at 3.1 to 12.5 uM after 72 hrs by Western blotting analysis; format: functional, cell-based; summary of the method: as §4

COc1cc(O)c2c(=O)c(OC)c(-c3ccc(O)c(O)c3)oc2c1
Activity (B16-F0 [1]): 187.6%
Activity (B16-F0 [2]): 171.2%
Activity (B16-F0 [3]): 134%
Activity (B16-F0 [4]): 265.5%
Activity (B16-F0 [5]): 304.3%
Activity (B16-F0 [6]): 222.8%
viability at 72 h, 25 µM [7]: 54.1%
viability at 72 h, 12.5 µM [8]: 60.4%
viability at 72 h, 6.25 µM [9]: 80.4%

O=c1c(O[C@@H]2O[C@H](CO)[C@@H](O[C@@H]3O[C@H](CO)[C@@H](O)[C@H](O)[C@H]3O)[C@H](O)[C@H]2O)c(-c2ccc(O)c(O)c2)oc2cc(O)cc(O)c12
Activity (B16-F0 [10]): 176%
Activity (B16-F0 [11]): 126.8%
Activity (B16-F0 [12]): 102.6%
Activity (B16-F0 [13]): 85.2%
Activity (B16-F0 [14]): 91%
Activity (B16-F0 [15]): 83.3%
viability at 72 h, 200 µM [16]: 81.1%
viability at 72 h, 100 µM [17]: 93.2%
viability at 72 h, 10 µM [18]: 99.6%
Activity (B16-F0 [19]): Dose-dependent effect

O=c1c(O[C@@H]2O[C@H](CO)[C@@H](O[C@@H]3O[C@H](CO)[C@@H](O)[C@H](O)[C@H]3O)[C@H](O)[C@H]2O)c(-c2ccc(O[C@@H]3O[C@H](CO)[C@@H](O)[C@H](O)[C@H]3O)c(O)c2)oc2cc(O)cc(O)c12
Activity (B16-F0 [10]): 190.5%
Activity (B16-F0 [11]): 151.5%
Activity (B16-F0 [12]): 137%
Activity (B16-F0 [13]): 125.5%
Activity (B16-F0 [14]): 116%
Activity (B16-F0 [15]): 99.7%
viability at 72 h, 200 µM [16]: 74.8%
viability at 72 h, 100 µM [17]: 86.8%
viability at 72 h, 10 µM [18]: 90%
Activity (B16-F0 [19]): Dose-dependent effect

CC(=O)Oc1c(-c2ccc(O)c(O)c2)oc2cc(O)cc(O)c2c1=O
Activity (B16-F0 [20]): 104.6%
Activity (B16-F0 [1]): 114.3%
Activity (B16-F0 [2]): 99%
Activity (B16-F0 [21]): 126.6%
Activity (B16-F0 [4]): 102.6%
Activity (B16-F0 [5]): 87.6%
viability at 72 h, 50 µM [22]: 110%
viability at 72 h, 25 µM [7]: 120%
viability at 72 h, 12.5 µM [8]: 110%

CC(=O)OC[C@H]1O[C@@H](Oc2c(-c3ccc(O)c(O)c3)oc3cc(O)cc(O)c3c2=O)[C@H](OC(C)=O)[C@@H](OC(C)=O)[C@@H]1OC(C)=O
Activity (B16-F0 [20]): 148.4%
Activity (B16-F0 [1]): 121.4%
Activity (B16-F0 [2]): 122.4%
Activity (B16-F0 [21]): 96.1%
Activity (B16-F0 [4]): 101.5%
Activity (B16-F0 [5]): 89.3%
viability at 72 h, 50 µM [22]: 104%
viability at 72 h, 25 µM [7]: 102%
viability at 72 h, 12.5 µM [8]: 114%

COc1c(-c2ccc(O)c(O)c2)oc2cc(O)cc(O)c2c1=O [3-O-METHYLQUERCETIN]
Activity (B16-F0 [20]): 157.3%
Activity (B16-F0 [1]): 146.5%
Activity (B16-F0 [2]): 137%
Activity (B16-F0 [21]): 224.9%
Activity (B16-F0 [4]): 130.8%
Activity (B16-F0 [5]): 124.1%
viability at 72 h, 50 µM [22]: 74.4%
viability at 72 h, 25 µM [7]: 88.1%
viability at 72 h, 12.5 µM [8]: 98.2%
Activity (B16-F0 [23]): Active
Activity (B16-F0 [24]): Active
Activity (B16-F0 [25]): inactive
Activity (B16-F0 [26]): inactive
Activity (B16-F0 [27]): Active

O=c1c(O[C@@H]2O[C@H](CO)[C@@H](O)[C@H](O)[C@H]2O)c(-c2ccc(O)c(O)c2)oc2cc(O)cc(O)c12 [ISOQUERCETIN]
Activity (B16-F0 [10]): 206.9%
Activity (B16-F0 [11]): 157.1%
Activity (B16-F0 [12]): 116.3%
Activity (B16-F0 [13]): 86.1%
Activity (B16-F0 [14]): 85.1%
Activity (B16-F0 [15]): 91%
viability at 72 h, 200 µM [16]: 68.4%
viability at 72 h, 100 µM [17]: 80.9%
viability at 72 h, 10 µM [18]: 105%
Activity (B16-F0 [19]): Dose-dependent effect

COc1cc(O)c2c(=O)c(O)c(-c3ccc(OC)c(O)c3)oc2c1 [OMBUINE]
Activity (B16-F0 [1]): 100.5%
Activity (B16-F0 [2]): 106.1%
Activity (B16-F0 [3]): 110.2%
Activity (B16-F0 [4]): 100.1%
Activity (B16-F0 [5]): 98%
Activity (B16-F0 [6]): 100.5%
viability at 72 h, 25 µM [7]: 101%
viability at 72 h, 12.5 µM [8]: 101%
viability at 72 h, 6.25 µM [9]: 99.7%

COc1cc(O)c2c(=O)c(O)c(-c3ccc(O)c(O)c3)oc2c1 [RHAMNETIN]
Activity (B16-F0 [1]): 75.8%
Activity (B16-F0 [2]): 87.6%
Activity (B16-F0 [3]): 102.4%
Activity (B16-F0 [4]): 114.3%
Activity (B16-F0 [5]): 105.2%
Activity (B16-F0 [6]): 105.5%
viability at 72 h, 25 µM [7]: 91.6%
viability at 72 h, 12.5 µM [8]: 99.4%
viability at 72 h, 6.25 µM [9]: 92.7%

COc1ccc(-c2oc3cc(O)cc(O)c3c(=O)c2O)cc1O [TAMARIXETIN]
Activity (B16-F0 [1]): 106.9%
Activity (B16-F0 [2]): 133.5%
Activity (B16-F0 [3]): 125.6%
Activity (B16-F0 [4]): 97.9%
Activity (B16-F0 [5]): 95.1%
Activity (B16-F0 [6]): 97.5%
viability at 72 h, 25 µM [7]: 101%
viability at 72 h, 12.5 µM [8]: 103%
viability at 72 h, 6.25 µM [9]: 104%
